For test [1], the system named is DC3F/AD. Briefly: In vitro activity in DC-3F/AD cell line(Ratio of IC50(actinomycin D alone) / IC50(actinomycin D + modulator) at a concentration of 5 uM.
For test [2], the system named is DC3F/AD. Briefly: Increase in adriamycin uptake in modulator-treated cells relative to untreated cells at a concentration of 5 uM. Format: functional, Cricetulus griseus. The essentials:
(§1)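 DC-3F/AD or KB-A1 cells (5 × 10⁶/mL) were incubated at 37 °C for 5 h with 50 μM adriamycin plus modulator (2.5–10 μM range). ADR fluorescence of 10 000 cells was read by flow cytometry at 4 °C with 488 nm argon-laser excitation. The value is the increase in mean fluorescence of treated cells over untreated cells.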

Test [3] relates to DC3F/AD. Put plainly: Increase in adriamycin uptake in modulator-treated cells relative to untreated cells at a concentration of 10 uM. Format: functional, Cricetulus griseus. The essentials: as §1
The test system of test [4] is DC3F/AD. Briefly: Percent of cell viability remaining after incubating with a 10 uM concentration. Format: functional, Cricetulus griseus. The essentials: (§2)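 Cells were grown with modulator alone for 4 days under the same conditions as the chemosensitivity assay, and read by MTT. Viability = (absorbance with modulator/absorbance of control cells) × 100. "tox" marks viability below 25%.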

The test system of test [5] is DC3F/AD. Briefly: Percent of cell viability remaining after incubating the cells with the modulator alone a concentration of 5 uM. Format: functional, Cricetulus griseus. The essentials:
as §2

In test [6] the test system is DC3F/AD. Briefly: In vitro activity in DC-3F/AD cell line Ratio of IC50(actinomycin D alone) / IC50(actinomycin D + modulator) at a concentration of 10 uM.

For the compound `C=CCNc1nc(NCC=C)nc(N2CCC(N(C)CC(c3ccccc3)c3ccccc3)CC2)n1`, the Fold reversion in the test on DC3F/AD [1] came to 354; in the test on DC3F/AD [6], 1418. The Increase in the test with DC3F/AD [2] turned out to be 20.6; in the test on DC3F/AD [3], 27.9. The Viability was 85% with DC3F/AD [4] and 88% in the test on DC3F/AD [5].
Regarding `C=CCNc1nc(NCC=C)nc(N2CCN(CCCC(c3ccc(F)cc3)c3ccc(F)cc3)CC2)n1`, the Fold reversion in the test on DC3F/AD [1] is reported as 171; with DC3F/AD [6], less than 25. For the same compound, the Viability in the test on DC3F/AD [5] is given as 50%.
`C=CCNc1nc(NCC=C)nc(N2CCN(CCC(c3ccccc3)c3ccccc3)CC2)n1`: the Fold reversion in the test with DC3F/AD [1] was 42; in the test with DC3F/AD [6], 598. Also, the values for the Increase in the test with DC3F/AD [2] and in the test with DC3F/AD [3] were 0 and 1.2, respectively. Also, the Viability in the test on DC3F/AD [4] is given as 64%; in the test on DC3F/AD [5], 72%.
As for `C=CCNc1nc(NCC=C)nc(N2CCC(NCC3c4ccccc4CS(=O)(=O)c4ccccc43)CC2)n1` (centres undefined), the Fold reversion is 27 in the test with DC3F/AD [1] and 2536 in the test on DC3F/AD [6]. In addition, the Viability in the test on DC3F/AD [4] worked out at 94%; in the test on DC3F/AD [5] it was 90%.
As for `C=CCNc1cc(N2CCC(NCC(c3ccccc3)c3ccccc3)CC2)nc(NCC=C)n1`, the values for the Fold reversion in the test on DC3F/AD [1] and in the test with DC3F/AD [6] were 472 and less than 25, respectively. The results for the Increase with DC3F/AD [2] and in the test with DC3F/AD [3] were 15.1 and 16.3, respectively. Further, the Viability in the test on DC3F/AD [5] was found to be 67%.
Regarding `C=CCNc1nc(NCC=C)nc(N2CCC(NC(c3ccc(F)cc3)c3ccc(F)cc3)CC2)n1`, the values for the Fold reversion in the test with DC3F/AD [1] and with DC3F/AD [6] were 388 and 1212, respectively. The Increase in the test with DC3F/AD [2] turned out to be 16; in the test on DC3F/AD [3], 25.1. For the same compound, the results for the Viability in the test on DC3F/AD [4] and in the test with DC3F/AD [5] were 56% and 76%, respectively.
For the compound `C=CCNc1nc(NCC=C)nc(N2CCC(NCC(c3ccccc3)(c3ccccc3)c3ccccc3)CC2)n1`, the Fold reversion is 57 in the test with DC3F/AD [1] and less than 25 in the test with DC3F/AD [6]. The compound also displayed a Viability in the test with DC3F/AD [5] of 59%.
For `C/C=C/CNc1nc(NC/C=C/C)nc(N2CCC(NC(c3ccc(F)cc3)c3ccc(F)cc3)CC2)n1.Cl.Cl`, the Fold reversion in the test on DC3F/AD [1] was 146; in the test on DC3F/AD [6], 339. Also, the results for the Viability in the test with DC3F/AD [4] and with DC3F/AD [5] were 43% and 82%, respectively.
Turning to `C=CCNc1cc(N2CCC(NC(c3ccc(F)cc3)c3ccc(F)cc3)CC2)nc(NCC=C)n1.Cl.Cl`, the Fold reversion in the test with DC3F/AD [1] was 1174; in the test with DC3F/AD [6], less than 25. Besides, the Viability with DC3F/AD [5] amounted to 49%.
In the case of `C=CCNc1nc(NCCC)nc(N2CCC(NC(c3ccc(F)cc3)c3ccc(F)cc3)CC2)n1.Cl.Cl`, the Increase in the test with DC3F/AD [2] turned out to be 19.8; in the test with DC3F/AD [3] it was 25.5. In addition, the Viability with DC3F/AD [4] was 47%. The Fold reversion in the test with DC3F/AD [6] came out at 2220.
`C=CCNc1nc(NCC=C)nc(N2CCC(SCCC(c3ccccc3)c3ccccc3)CC2)n1`: the Fold reversion with DC3F/AD [1] worked out at 41; in the test on DC3F/AD [6], 248. For the same compound, the Increase in the test on DC3F/AD [2] was determined as 8; with DC3F/AD [3] it was 19.7. In addition, the Viability is given as 79% with DC3F/AD [4] and 85% in the test on DC3F/AD [5].
Take `C=CCNc1nc(NCC=C)nc(N2CCC(NC(c3ccccc3)c3ccc(F)cc3)CC2)n1.Cl` (centres undefined): the Fold reversion is 732 in the test on DC3F/AD [1] and 1796 in the test on DC3F/AD [6]. Further, the Increase in the test on DC3F/AD [2] was 10.5; in the test with DC3F/AD [3], 19.4. Further, the Viability in the test on DC3F/AD [4] was 54%; with DC3F/AD [5], 72%.
As for `C=CCNc1nc(NCC=C)nc(N2CCC(OC(c3ccc(F)cc3)c3ccc(F)cc3)CC2)n1.Cl`, the Fold reversion in the test with DC3F/AD [1] turned out to be 290; in the test with DC3F/AD [6] it was 969. Further, the values for the Increase with DC3F/AD [2] and in the test with DC3F/AD [3] were 11.4 and 16.1, respectively. Besides, the Viability in the test with DC3F/AD [4] worked out at 56%; with DC3F/AD [5] it was 70%.
In the case of `C=CCNc1nc(NCCC)nc(N2CCC(NCCC(c3ccccc3)c3ccccc3)CC2)n1`, the Fold reversion in the test on DC3F/AD [1] and with DC3F/AD [6] was less than 25 each time. Further, the Increase is reported as 17.9 in the test on DC3F/AD [2] and 27.2 with DC3F/AD [3].
For the compound `C=CCNc1nc(NCC=C)nc(N2CCC(SC(c3ccccc3)c3ccccc3)CC2)n1`, the Fold reversion with DC3F/AD [1] worked out at 380; in the test on DC3F/AD [6], 1202. The compound further returned an Increase in the test with DC3F/AD [3] of 28.3. The Viability was 76% in the test on DC3F/AD [4] and 90% in the test on DC3F/AD [5].
As for `C=CCNc1nc(NCC=C)nc(N2CCN(C(c3ccc(Cl)cc3)c3ccc(Cl)cc3)CC2)n1.CS(=O)(=O)O`, the results for the Fold reversion in the test on DC3F/AD [1] and with DC3F/AD [6] were 42 and 99, respectively. Further, the Viability in the test with DC3F/AD [4] worked out at 67%; in the test with DC3F/AD [5], 81%.
As for `C=CCNc1nc(NCC=C)nc(N2CCC(N(CC=C)C(c3ccc(F)cc3)c3ccc(F)cc3)CC2)n1`, the Increase turned out to be 22.1 in the test with DC3F/AD [2] and 33.9 in the test with DC3F/AD [3]. In the test with DC3F/AD [4], this compound yielded a Viability of 49%. In addition, the Fold reversion with DC3F/AD [6] was found to be 627.
Consider `C=CCNc1nc(NCC=C)nc(N2CCN(NC(=O)C3c4ccccc4CCc4ccccc43)CC2)n1`, for which the values for the Fold reversion in the test on DC3F/AD [1] and in the test with DC3F/AD [6] were 138 and 2174, respectively. For the same compound, the Increase came out at 9.5 in the test on DC3F/AD [2] and 24.8 in the test with DC3F/AD [3]. In addition, the Viability in the test on DC3F/AD [4] was found to be 67%; in the test with DC3F/AD [5], 86%.
For `C=CCNc1nc(NCC=C)nc(N2CCC(NCC(c3ccccc3)c3ccccc3)CC2)n1`, the results for the Fold reversion with DC3F/AD [1] and with DC3F/AD [6] were 753 and 1540, respectively. The Increase was 31.3 in the test on DC3F/AD [2] and 34.7 with DC3F/AD [3]. In addition, the Viability in the test with DC3F/AD [4] is recorded as 77%; in the test with DC3F/AD [5], 90%.
Regarding `C=CCNc1nc(NCC=C)nc(N2CCC(N(CC)C(c3ccc(F)cc3)c3ccc(F)cc3)CC2)n1`, the Fold reversion worked out at 1008 in the test on DC3F/AD [1] and 1838 in the test on DC3F/AD [6]. For the same compound, the figures for the Increase in the test on DC3F/AD [2] and in the test with DC3F/AD [3] were 42.7 and 44.7, respectively. Also, the Viability was 53% in the test with DC3F/AD [4] and 75% in the test on DC3F/AD [5].
Take `C=CCNc1nc(NCC=C)nc(NN2CCN(C(c3ccc(F)cc3)c3ccc(F)cc3)CC2)n1`: the Fold reversion is recorded as 1932 in the test on DC3F/AD [1] and 5344 with DC3F/AD [6]. Moreover, the Increase with DC3F/AD [2] is reported as 18.3; with DC3F/AD [3], 20.7. For the same compound, the figures for the Viability in the test on DC3F/AD [4] and with DC3F/AD [5] were 78% and 82%, respectively.
Consider `C=CCNc1nc(NCC=C)nc(N2CCC(NCC(c3c(C)cccc3C)c3c(C)cccc3C)CC2)n1`, for which the Fold reversion in the test on DC3F/AD [1] was 93; in the test on DC3F/AD [6], 374. The Increase in the test with DC3F/AD [2] was determined as 28.9; in the test with DC3F/AD [3], 35.5. For the same compound, the Viability in the test on DC3F/AD [4] came to 84%; with DC3F/AD [5] it was 100%.
`C=CCNc1nc(NCC=C)nc(N2CCC(NCCC(c3ccccc3)c3ccccc3)CC2)n1`: the results for the Fold reversion with DC3F/AD [1] and in the test with DC3F/AD [6] were 220 and less than 25, respectively. In addition, the Increase with DC3F/AD [2] is 21.5; in the test on DC3F/AD [3], 29.8. The same compound had a Viability with DC3F/AD [5] of 50%.

These data come from ChEMBL document CHEMBL1126298, “New triazine derivatives as potent modulators of multidrug resistance” (1992).
